Assay results from PMC11484934 (Nature Communications, 2024).
Each block holds one compound with its values, some of them ahead of it.

Assays:
HepG2 cells [1] = assay: LC-MS/MS quantification of intracellular FBP concentrations; type: cell-based, human; settings: HepG2 cells treated with 10 mM FBP, 30 min
Procedure, shortened: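 HepG2 cells (2 × 10^6/well, triplicates) were allowed to adhere overnight. They were treated 0.5 h with 10 mM test compound or H2O in 5 mM or 25 mM glucose medium. After PBS washes, cells were extracted in cold 80% MeOH containing 13C6-labelled internal standard (0.1 µg/mL), centrifuged and dried. Extracts were run by HILIC (BEH Amide) LC-MS/MS in negative mode, 10 mM NH4HCO3/MeCN.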

PMM2 [2] = biological target: T1, PMM2 (Homo sapiens, UniProt O15305); assay: PMM2 enzyme activity assay; type: biochemical
T1 sequence (O15305 1-246): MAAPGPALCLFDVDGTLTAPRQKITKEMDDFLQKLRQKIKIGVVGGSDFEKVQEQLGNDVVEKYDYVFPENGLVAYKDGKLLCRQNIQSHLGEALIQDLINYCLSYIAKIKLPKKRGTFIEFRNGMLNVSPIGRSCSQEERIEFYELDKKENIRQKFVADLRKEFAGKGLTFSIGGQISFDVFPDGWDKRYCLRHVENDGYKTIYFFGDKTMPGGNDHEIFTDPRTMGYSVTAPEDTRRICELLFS

PGAM1-H11A = biological target: T2, PGAM1-H11A (Homo sapiens, UniProt P18669, H11A); assay: PGAM1 enzyme activity assay, H11A mutant; type: biochemical
T2 sequence (P18669 1-254 H11A): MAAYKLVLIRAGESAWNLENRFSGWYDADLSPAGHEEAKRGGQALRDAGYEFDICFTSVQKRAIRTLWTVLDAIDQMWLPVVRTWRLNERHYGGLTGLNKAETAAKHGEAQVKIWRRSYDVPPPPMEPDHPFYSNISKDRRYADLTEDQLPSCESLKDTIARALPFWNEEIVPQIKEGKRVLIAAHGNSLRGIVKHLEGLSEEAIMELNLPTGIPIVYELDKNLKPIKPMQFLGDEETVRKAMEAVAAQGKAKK

recombinant human RAN = assay: Thermal shift assay with purified recombinant protein; type: binding; settings: FBP vs H2O, CBB staining
Procedure, shortened: (§1)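 Purified recombinant human protein (0.2 μg/μL) was treated with test compound or H2O for 30 min at 25 °C. It was split into six aliquots, each heated in parallel for 3 min at its set temperature, then spun 20,000 g for 20 min at 4 °C. Supernatants were run on SDS-PAGE and stained with Coomassie blue.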

recombinant PGAM1 [3] = biological target: T3, recombinant PGAM1 (Homo sapiens, UniProt P18669); assay: Microscale thermophoresis; type: binding
T3 sequence (P18669 whole entry): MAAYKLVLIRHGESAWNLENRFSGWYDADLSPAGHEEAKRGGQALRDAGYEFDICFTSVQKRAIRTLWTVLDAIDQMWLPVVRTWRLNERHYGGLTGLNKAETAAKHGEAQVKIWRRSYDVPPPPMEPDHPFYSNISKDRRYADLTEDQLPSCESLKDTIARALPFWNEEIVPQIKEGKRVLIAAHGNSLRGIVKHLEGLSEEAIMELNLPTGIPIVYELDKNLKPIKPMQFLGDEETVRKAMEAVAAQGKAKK
Procedure, shortened: (§2)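 Purified protein was labelled on lysines with a RED-NHS dye. It was mixed with test compound in 50 mM Tris-HCl pH 7.5, 100 mM NaCl, 0.05% Tween-20 and incubated 30 min at room temperature in the dark. The mix was loaded into capillaries for microscale thermophoresis on a Monolith NT.115.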

recombinant human PRPS1 = assay: Thermal shift assay with purified recombinant protein; type: binding; settings: recombinant human PRPS1, FBP vs H2O, CBB staining
Procedure, shortened: as §1

sgPGAM1 HepG2 cells = assay: Cell viability / proliferation assay; type: cell-based, human; settings: sgPGAM1 HepG2, FBP 10 mM, 24 h, glucose-free medium
Procedure, shortened: (§3)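 HepG2 cells (5000/well) were allowed to adhere overnight. They were exposed 24 h to a dilution series of test compound in glucose-free or 5 mM glucose medium, or to derivatives in 25 mM glucose medium for 24 h or 48 h. Viability was read by CCK8 colorimetry. PGAM1-knockout cells were made with a LentiCRISPR v2 sgRNA (HEK293T-packaged lentivirus, polybrene 10 µg/mL for 24 h) and selected with puromycin.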

HepG2 cells [4] = assay: Cell viability / proliferation assay; type: cell-based, human; settings: sgCTRL HepG2, FBP 10 mM, 24 h, glucose-free medium
Procedure, shortened: as §3

PGM1 [5] = biological target: T4, PGM1 (Homo sapiens, UniProt P36871); assay: Microscale thermophoresis; type: binding
T4 sequence (P36871 1-580 isoform P36871-2): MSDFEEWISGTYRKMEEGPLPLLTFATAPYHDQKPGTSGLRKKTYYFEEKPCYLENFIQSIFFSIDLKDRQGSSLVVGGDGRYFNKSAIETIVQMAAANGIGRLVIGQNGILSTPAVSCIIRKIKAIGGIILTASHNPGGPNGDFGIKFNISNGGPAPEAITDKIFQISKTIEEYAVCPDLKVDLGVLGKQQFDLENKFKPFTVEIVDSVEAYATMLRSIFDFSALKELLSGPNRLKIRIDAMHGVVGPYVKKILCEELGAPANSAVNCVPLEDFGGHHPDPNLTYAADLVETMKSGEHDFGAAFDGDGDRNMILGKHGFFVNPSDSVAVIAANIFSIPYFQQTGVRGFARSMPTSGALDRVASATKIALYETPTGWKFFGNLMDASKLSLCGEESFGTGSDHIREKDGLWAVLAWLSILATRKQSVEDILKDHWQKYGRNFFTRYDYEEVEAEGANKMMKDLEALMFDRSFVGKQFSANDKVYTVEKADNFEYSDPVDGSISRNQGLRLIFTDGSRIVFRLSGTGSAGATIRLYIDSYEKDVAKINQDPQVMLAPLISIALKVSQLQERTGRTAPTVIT
Procedure, shortened: as §2

PGM1 [6] = biological target: T4, PGM1; assay: Thermal shift assay with purified recombinant protein; type: binding; settings: recombinant human PGM1, FBP vs H2O, CBB staining
Procedure, shortened: as §1

recombinant human HDAC2 = recombinant human HDAC2 (Homo sapiens, UniProt Q92769); assay: as above; type: binding; settings: recombinant human HDAC2, FBP vs H2O, CBB staining
Chain of recombinant human HDAC2 (Q92769 whole entry): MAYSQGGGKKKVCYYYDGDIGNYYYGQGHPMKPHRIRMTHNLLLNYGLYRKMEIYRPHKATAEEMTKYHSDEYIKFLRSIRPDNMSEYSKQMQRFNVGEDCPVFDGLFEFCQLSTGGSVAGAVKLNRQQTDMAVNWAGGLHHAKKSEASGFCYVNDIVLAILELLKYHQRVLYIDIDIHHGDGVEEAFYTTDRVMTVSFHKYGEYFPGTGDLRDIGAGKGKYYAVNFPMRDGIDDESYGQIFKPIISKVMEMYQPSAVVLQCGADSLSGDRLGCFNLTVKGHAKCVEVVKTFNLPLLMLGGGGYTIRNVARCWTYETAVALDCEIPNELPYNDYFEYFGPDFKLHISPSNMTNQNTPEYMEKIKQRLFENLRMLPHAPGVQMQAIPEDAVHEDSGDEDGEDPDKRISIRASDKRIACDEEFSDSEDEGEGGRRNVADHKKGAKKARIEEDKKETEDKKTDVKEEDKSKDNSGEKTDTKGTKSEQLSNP
Procedure, shortened: as §1

HepG2 cells [7] = assay: LC-MS/MS detection of 3-PG and 2-PG; type: cell-based, human; settings: 10 mM FBP, 30 min
Procedure, shortened: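 HepG2 cells (2 × 10^6/well, triplicates) were treated with 10 mM test compound for 0.5 h in 5 mM glucose, or H2O as control. Cells were extracted in cold 80% MeOH and analysed by HILIC LC-MS/MS in negative mode. The 3-PG and 2-PG fraction came from the m/z 97/(79 + 97) fragment ratio against standard-mixture curves. Values were scaled to the WT total mono-PG concentration.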

PMM2 [8] = biological target: T1, PMM2; assay: Thermal shift assay with purified recombinant protein; type: binding; settings: recombinant human PMM2, FBP vs H2O, CBB staining
Procedure, shortened: as §1

recombinant PGAM1 [9] = biological target: T3, recombinant PGAM1; assay: PGAM1 enzyme activity assay; type: biochemical; settings: for effect on PGAM1 enzymatic activity: PGAM1 enzymatic assay
PMM2 [10] = biological target: T1, PMM2; assay: Microscale thermophoresis; type: binding
Procedure, shortened: as §2

PGM1 [11] = biological target: T4, PGM1; assay: PGM1 enzyme activity assay; type: biochemical
recombinant human GAPDH = recombinant human GAPDH (Homo sapiens, UniProt P04406); assay: Thermal shift assay with purified recombinant protein; type: binding; settings: FBP vs H2O, CBB staining
Chain of recombinant human GAPDH (P04406 43-335): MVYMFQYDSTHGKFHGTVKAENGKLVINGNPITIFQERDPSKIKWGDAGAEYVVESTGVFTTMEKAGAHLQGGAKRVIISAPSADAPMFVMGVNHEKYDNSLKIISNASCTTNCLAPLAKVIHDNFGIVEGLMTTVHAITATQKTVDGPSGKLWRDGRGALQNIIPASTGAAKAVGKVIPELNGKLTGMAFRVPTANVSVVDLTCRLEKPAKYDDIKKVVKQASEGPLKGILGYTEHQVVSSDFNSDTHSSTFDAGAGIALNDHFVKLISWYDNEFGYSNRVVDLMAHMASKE
Procedure, shortened: as §1

sgCTRL HepG2 cells [12] = assay: Glucose consumption, sgCTRL HepG2 cells; type: cell-based, human; settings: FBP 10 mM, 30 min
Procedure, shortened: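 HepG2 cells were cultured overnight in 96 wells, then treated with H2O or 10 mM test compound for 0.5 h, or with H2O or 1 mM derivative for 24 h. Glucose consumption from the culture medium was measured with a glucose oxidase kit.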

sgCTRL HepG2 cells [13] = assay: Lactate production, sgCTRL HepG2 cells; type: cell-based, human; settings: FBP 10 mM, 30 min
Procedure, shortened: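 HepG2 cells were cultured overnight in 96 wells, then treated with H2O or 10 mM test compound for 0.5 h, or with H2O or 1 mM derivative for 24 h. Lactate in the culture medium was measured with a lactate assay kit.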

[14] = biological target: Flag-tagged PGAM1 in HEK293T cells (Homo sapiens, UniProt P18669); type: cell-based; settings: 30 min, glucose-free medium
Chain of Flag-tagged PGAM1 in HEK293T cells (P18669 whole entry): as the sequence (P18669 whole entry) above

recombinant PGAM1 [15] = biological target: T3, recombinant PGAM1; assay: Histidine phosphorylation of recombinant PGAM1; type: biochemical; settings: for PGAM1 phosphorylation / 3-pHis modification: immunoblotting and Phos-tag SDS-PAGE
Procedure, shortened: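 Recombinant human PGAM1 was incubated with test compound. It was then analysed by Phos-tag SDS-PAGE or by immunoblotting with monoclonal antibodies specific for N3-phosphohistidine (3-pHis) and 1-phosphohistidine (1-pHis).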

recombinant human OXSR1 = recombinant human OXSR1 (Homo sapiens, UniProt O95747); assay: Thermal shift assay with purified recombinant protein; type: binding; settings: recombinant human OXSR1, FBP vs H2O, CBB staining
Chain of recombinant human OXSR1 (O95747 whole entry): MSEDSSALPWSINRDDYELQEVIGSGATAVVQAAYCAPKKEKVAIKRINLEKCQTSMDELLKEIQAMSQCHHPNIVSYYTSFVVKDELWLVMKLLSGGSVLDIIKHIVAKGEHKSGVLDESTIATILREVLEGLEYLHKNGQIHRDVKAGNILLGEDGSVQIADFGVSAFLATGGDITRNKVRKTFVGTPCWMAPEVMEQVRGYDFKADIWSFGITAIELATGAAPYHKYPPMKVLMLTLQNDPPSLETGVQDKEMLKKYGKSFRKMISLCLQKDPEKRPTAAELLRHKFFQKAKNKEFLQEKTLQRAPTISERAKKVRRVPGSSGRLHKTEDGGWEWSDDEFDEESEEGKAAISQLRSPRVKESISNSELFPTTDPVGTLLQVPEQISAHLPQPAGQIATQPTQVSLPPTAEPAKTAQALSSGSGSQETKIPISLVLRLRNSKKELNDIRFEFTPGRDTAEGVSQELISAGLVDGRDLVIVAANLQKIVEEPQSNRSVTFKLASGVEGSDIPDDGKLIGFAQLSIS
Procedure, shortened: as §1

Compound: O=C(COP(=O)(O)O)[C@@H](O)[C@H](O)[C@H](O)COP(=O)(O)O [FBP, fructose-1,6-bisphosphate]
intracellular FBP concentration after exogenous treatment (HepG2 cells [1]): 1.435 ± 0.062 mM
IC50 (PMM2 [2]): 7910 µM
activation effect towards PGAM1-H11A mutant (PGAM1-H11A): lost its activation effect
thermal stability of recombinant protein (recombinant human RAN): reduced
Kd (recombinant PGAM1 [3]): 166 µM
thermal stability of recombinant protein (recombinant human PRPS1): increased
effect on cell proliferation in PGAM1-knockout cells (sgPGAM1 HepG2 cells): abolished
cell proliferation (HepG2 cells [4]): significantly upregulated
Kd (PGM1 [5]): 235 µM
thermal stability of recombinant protein (PGM1 [6]): increased
thermal stability of recombinant protein (recombinant human HDAC2): reduced
2-PG/3-PG ratio (HepG2 cells [7]): significant increased
thermal stability of recombinant protein (PMM2 [8]): increased
EC50 (recombinant PGAM1 [9]): 480 µM
effect on PGAM1 enzymatic activity (recombinant PGAM1 [9]): could activate the enzyme
Kd (PMM2 [10]): 247 µM
IC50 (PGM1 [11]): 2790 µM
thermal stability of recombinant protein (recombinant human GAPDH): increased
glucose consumption (sgCTRL HepG2 cells [12]): significant increases
lactate production (sgCTRL HepG2 cells [13]): significant increases
histidine phosphorylation of Flag-tagged PGAM1 in living cells [14]: Dose-dependent histidine phosphorylation
concentration able to phosphorylate PGAM1 (recombinant PGAM1 [15]; concentration-dependent immunoblotting, recombinant PGAM1): 1 mM
PGAM1 phosphorylation / 3-pHis modification (recombinant PGAM1 [15]; recombinant PGAM1): act as a phosphate donor to form 3-pHis modification
time after which 3-pHis modification decayed (recombinant PGAM1 [15]; time-dependent PGAM1 histidine phosphorylation): > 4 h
thermal stability of recombinant protein (recombinant human OXSR1): reduced

Compound: O=P(O)(O)O[C@H]1O[C@H](CO)[C@@H](O)[C@H](O)[C@H]1O [G1P, α-D-glucose-1-phosphate]
effect on PGAM1 enzymatic activity (recombinant PGAM1 [9]): did not regulate the enzymatic activity

Compound: D-glucose-6-phosphate [G6P]
effect on PGAM1 enzymatic activity (recombinant PGAM1 [9]): did not regulate the enzymatic activity

Compound: fructose-1-phosphate [F1P]
effect on PGAM1 enzymatic activity (recombinant PGAM1 [9]): did not regulate the enzymatic activity

Compound: fructose-6-phosphate [F6P]
effect on PGAM1 enzymatic activity (recombinant PGAM1 [9]): did not regulate the enzymatic activity

The remaining lines, values ahead:

PGAM1 phosphorylation / 3-pHis modification (recombinant PGAM1 [15]; recombinant PGAM1): weak phosphorylation
Compound: C=C(OP(=O)(O)O)C(=O)O [PEP, phosphoenolpyruvate, reference compound]

effect on PGAM1 enzymatic activity (recombinant PGAM1 [9]): did not regulate the enzymatic activity
Compound: D-mannose-6-phosphate [M6P]
